Results as given in article PMC3908450 (Biological chemistry, 2011).
Marks after values point to notes of the source that are not given here.

Tested on: mutant ataxin-3 protein
Assay: not given
Conditions: PNA conjugate; GM06151 fibroblasts; ref Hue et al., 2009a; cited from earlier work

Substance | Selectivity (wt IC50 versus mut IC50)
K-GCTGCTGCTGCTGCTGCTG-K8 [REP19] | 2.7 ^‡ fold

Tested on: mutant ataxin-3 protein
Assay: Inhibition of mutant ATX3 protein expression in patient fibroblasts GM06151
Type: cell-based, human
Conditions: PNA conjugates
Procedure, shortened: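 GM06151 fibroblasts (CAG 74 mutant/24 wild-type repeats) in MEM with 10% heat-inactivated FBS and 0.5% NEAA, 37 °C, 5% CO2, plated two days before dosing. Conjugate stocks heated 65 °C for 5 min, diluted in OptiMEM and added; medium replaced at 24 h; harvest typically day 4. 7.5% SDS-PAGE resolved mutant and wild-type ATX3 bands for western blotting, with β-actin also probed. Inhibition relative to control was fitted per replicate to get separate mutant and wild-type IC50s.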

Substance | Selectivity (wt IC50 versus mut IC50)
K-GCTGCTGCTGCTGCTGCTG-(Kpeptoid)8 [REP19P] | >2.2 fold
K-GCTGCTGCTGCTGCTGCTG-R8 [REP19R] | 1.6 fold
K-GCTGCTGCT-K8 [REP9] | 3.0 fold
K8-GCTGCTG-K [REP7NK] | >1.7 fold
R8-GCTGCTGCTGCTGCTGCTG-K [REP19NR] | 2.7 fold
K8-GCTGCTGCTGCTGCTGCTG-K [REP19NK] | 3.4 fold
K-GCTGCTGCTGCTG-K8 [REP13] | 2.2 fold
K-GCTGCTGCTGCTGCTGCTG-Spacer-K8 [REP19S] | 1.7 fold
K-GCTGCTGCTGCTGCTG-K8 [REP16] | 2.4 fold
K-GCTGCTGCTGC-K8 [REP11] | 3.4 fold
K8-GCTGCTGCTGCTG-K8 [REP13KK] | 1.8 fold
K-GCTGCTGCTGCTG-K6 [REP13K6] | 5.0 fold
K-GCTGCTGCTGCTG-K4 [REP13K4] | 2.3 fold
K-GCTGCTG-K8 [REP7] | 3.6 fold
